Data from ChEMBL document CHEMBL5653631, “A Potent and Selective ULK1 Inhibitor Suppresses Autophagy and Sensitizes Cancer Cells to Nutrient Stress” (iScience, 2018).
Each block holds one compound with its values, some of them ahead of it.

Columns and labels:
[1] = target: Serine/threonine-protein kinase 32C (Homo sapiens) (UniProt Q86UX6); assay: Inhibition of human recombinant YANK3 at 500 nM related to control ULK1
[2] = target: T1, Inhibitor of nuclear factor kappa-B kinase subunit alpha (Homo sapiens) (UniProt O15111); assay: Inhibition of human recombinant IKKa at 500 nM related to control ULK1
T1 sequence (whole entry): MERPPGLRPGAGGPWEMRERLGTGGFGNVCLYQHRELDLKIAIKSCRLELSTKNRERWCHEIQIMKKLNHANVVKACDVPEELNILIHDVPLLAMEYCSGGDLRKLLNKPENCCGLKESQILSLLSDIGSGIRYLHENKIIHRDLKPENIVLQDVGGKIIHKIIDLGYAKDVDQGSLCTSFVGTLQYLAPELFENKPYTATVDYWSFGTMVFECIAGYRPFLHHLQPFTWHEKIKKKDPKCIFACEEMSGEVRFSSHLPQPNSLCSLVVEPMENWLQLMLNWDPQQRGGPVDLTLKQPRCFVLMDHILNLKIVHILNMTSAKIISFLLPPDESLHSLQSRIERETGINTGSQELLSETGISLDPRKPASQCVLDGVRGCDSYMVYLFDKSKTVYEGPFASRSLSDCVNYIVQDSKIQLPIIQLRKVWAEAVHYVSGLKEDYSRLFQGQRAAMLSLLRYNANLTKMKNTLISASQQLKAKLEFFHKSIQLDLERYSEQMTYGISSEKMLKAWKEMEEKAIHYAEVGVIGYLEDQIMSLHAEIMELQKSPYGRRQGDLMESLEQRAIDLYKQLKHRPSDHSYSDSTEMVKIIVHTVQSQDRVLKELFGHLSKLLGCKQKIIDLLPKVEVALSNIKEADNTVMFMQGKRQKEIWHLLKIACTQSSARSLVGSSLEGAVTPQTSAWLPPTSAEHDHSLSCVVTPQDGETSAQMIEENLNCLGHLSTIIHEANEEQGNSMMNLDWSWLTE

[3] = target: Dual specificity tyrosine-phosphorylation-regulated kinase 1B (Homo sapiens) (UniProt Q9Y463); assay: Inhibition of human recombinant DYRK1B at 15 nM in presence of ATP by radiometric assay relative to control
Chain of Dual specificity tyrosine-phosphorylation-regulated kinase 1B (Homo sapiens) (Q9Y463 whole entry, looked up): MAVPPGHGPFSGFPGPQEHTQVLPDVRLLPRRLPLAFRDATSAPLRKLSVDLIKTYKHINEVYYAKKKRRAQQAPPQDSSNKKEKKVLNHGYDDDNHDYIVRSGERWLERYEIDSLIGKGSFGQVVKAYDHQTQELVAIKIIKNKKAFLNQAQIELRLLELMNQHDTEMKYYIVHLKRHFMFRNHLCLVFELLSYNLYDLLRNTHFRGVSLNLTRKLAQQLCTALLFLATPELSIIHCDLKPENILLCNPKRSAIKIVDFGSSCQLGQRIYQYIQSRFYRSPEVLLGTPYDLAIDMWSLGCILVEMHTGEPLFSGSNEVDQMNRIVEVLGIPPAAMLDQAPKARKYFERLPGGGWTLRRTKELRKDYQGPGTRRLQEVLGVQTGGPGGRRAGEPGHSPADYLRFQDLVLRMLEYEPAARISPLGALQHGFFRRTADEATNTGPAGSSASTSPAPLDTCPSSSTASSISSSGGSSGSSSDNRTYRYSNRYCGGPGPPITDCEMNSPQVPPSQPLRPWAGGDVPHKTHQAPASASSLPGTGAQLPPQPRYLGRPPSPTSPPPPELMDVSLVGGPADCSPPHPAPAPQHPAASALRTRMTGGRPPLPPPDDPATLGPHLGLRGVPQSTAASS

[4] = target: Serine/threonine-protein kinase/endoribonuclease IRE1 (Homo sapiens) (UniProt O75460); assay: Inhibition of human recombinant IRE1 at 15 nM in presence of ATP by radiometric assay relative to control
Chain of Serine/threonine-protein kinase/endoribonuclease IRE1 (Homo sapiens) (O75460 19-977 limits assumed): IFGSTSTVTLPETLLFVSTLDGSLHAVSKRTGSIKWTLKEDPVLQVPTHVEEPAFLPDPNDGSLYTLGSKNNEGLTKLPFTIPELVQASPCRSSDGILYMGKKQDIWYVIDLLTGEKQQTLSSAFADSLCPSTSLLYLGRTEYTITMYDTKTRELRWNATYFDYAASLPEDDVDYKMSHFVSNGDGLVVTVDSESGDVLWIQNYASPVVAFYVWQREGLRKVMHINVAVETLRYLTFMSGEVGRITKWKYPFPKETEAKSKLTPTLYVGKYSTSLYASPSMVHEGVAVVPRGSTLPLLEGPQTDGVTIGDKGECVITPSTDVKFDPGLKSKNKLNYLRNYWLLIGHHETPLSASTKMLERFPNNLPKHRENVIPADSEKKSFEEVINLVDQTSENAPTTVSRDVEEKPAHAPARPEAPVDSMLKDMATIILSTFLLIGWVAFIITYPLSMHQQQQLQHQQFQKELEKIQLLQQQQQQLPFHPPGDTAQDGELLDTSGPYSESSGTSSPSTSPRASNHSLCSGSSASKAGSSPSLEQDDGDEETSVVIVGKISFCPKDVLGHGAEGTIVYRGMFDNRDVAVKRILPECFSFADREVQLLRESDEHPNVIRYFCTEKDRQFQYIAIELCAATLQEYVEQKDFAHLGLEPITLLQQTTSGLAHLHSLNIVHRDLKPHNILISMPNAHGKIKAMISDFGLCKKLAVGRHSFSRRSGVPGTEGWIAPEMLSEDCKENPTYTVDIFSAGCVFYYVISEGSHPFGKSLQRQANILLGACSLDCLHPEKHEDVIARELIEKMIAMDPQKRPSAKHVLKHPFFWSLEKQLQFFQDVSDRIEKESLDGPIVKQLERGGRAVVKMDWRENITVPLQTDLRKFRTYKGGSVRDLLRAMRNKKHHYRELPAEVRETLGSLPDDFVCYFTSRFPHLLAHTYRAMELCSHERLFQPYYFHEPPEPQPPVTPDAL

[5] = target: Transcription initiation factor TFIID subunit 1-like (Homo sapiens) (UniProt Q8IZX4); assay: Inhibition of human recombinant TAF1L at 15 nM in presence of ATP by radiometric assay relative to control
Chain of Transcription initiation factor TFIID subunit 1-like (Homo sapiens) (Q8IZX4 whole entry): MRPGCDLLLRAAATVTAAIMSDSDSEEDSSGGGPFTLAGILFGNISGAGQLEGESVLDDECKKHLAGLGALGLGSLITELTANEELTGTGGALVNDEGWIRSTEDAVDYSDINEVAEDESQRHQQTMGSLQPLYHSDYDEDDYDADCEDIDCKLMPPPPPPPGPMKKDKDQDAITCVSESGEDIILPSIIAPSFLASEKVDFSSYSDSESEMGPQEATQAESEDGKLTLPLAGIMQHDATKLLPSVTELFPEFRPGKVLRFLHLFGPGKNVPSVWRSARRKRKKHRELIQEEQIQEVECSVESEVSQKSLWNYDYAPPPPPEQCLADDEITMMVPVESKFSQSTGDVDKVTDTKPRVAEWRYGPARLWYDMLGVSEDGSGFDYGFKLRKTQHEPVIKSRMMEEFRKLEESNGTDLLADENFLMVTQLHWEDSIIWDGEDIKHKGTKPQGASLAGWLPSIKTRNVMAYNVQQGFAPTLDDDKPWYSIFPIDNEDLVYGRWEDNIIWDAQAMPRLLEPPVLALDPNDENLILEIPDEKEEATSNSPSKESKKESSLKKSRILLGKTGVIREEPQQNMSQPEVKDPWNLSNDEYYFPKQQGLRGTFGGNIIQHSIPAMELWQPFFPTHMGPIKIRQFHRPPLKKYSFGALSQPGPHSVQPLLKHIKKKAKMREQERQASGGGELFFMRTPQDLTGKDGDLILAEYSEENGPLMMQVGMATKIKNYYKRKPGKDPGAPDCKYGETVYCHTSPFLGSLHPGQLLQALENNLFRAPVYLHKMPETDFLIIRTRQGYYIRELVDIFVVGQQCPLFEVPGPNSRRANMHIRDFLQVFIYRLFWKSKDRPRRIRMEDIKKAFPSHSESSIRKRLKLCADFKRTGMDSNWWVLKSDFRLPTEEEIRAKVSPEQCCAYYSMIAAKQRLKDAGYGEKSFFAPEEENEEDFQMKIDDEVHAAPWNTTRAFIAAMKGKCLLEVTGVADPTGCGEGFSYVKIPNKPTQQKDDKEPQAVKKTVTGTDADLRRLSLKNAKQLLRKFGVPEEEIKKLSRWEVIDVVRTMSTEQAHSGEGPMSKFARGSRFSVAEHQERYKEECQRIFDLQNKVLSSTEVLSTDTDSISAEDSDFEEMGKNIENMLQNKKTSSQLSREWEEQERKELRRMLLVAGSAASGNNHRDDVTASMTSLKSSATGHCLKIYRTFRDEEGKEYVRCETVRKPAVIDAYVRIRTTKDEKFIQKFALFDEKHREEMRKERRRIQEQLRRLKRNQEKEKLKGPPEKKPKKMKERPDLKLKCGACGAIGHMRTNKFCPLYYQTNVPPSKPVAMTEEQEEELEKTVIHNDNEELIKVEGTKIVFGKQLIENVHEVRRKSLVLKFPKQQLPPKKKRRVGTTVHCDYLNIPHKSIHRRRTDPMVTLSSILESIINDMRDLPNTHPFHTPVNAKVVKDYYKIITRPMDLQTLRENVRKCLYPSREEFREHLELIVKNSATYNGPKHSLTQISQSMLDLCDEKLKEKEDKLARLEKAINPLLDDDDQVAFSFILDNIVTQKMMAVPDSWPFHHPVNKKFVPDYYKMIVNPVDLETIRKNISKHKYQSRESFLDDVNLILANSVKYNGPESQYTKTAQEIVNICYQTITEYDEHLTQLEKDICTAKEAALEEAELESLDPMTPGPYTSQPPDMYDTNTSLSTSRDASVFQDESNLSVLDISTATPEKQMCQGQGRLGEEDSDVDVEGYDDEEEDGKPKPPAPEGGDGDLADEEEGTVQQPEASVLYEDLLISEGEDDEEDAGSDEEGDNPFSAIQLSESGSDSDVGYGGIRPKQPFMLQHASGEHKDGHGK

[6] = target: T2, Rhodopsin kinase GRK1 (Homo sapiens) (UniProt Q15835); assay: Inhibition of human recombinant RHOK at 15 nM in presence of ATP by radiometric assay relative to control
T2 sequence (whole entry): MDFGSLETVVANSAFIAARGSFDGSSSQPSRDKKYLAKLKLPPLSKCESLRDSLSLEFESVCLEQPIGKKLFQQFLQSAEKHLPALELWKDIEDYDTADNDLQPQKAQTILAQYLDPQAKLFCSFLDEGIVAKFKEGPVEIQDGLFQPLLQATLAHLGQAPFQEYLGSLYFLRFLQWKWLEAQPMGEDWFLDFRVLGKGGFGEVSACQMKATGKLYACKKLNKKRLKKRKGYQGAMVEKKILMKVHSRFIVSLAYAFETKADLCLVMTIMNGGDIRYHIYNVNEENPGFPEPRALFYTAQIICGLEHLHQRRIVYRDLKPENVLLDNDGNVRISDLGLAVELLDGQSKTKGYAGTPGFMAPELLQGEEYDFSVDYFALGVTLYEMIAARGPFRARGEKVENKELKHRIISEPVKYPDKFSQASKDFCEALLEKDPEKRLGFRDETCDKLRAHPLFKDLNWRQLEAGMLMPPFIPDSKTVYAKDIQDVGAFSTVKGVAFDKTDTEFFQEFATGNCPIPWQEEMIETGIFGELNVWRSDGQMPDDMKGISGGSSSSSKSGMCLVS

[7] = target: T3, Serine/threonine-protein kinase A-Raf (Homo sapiens) (UniProt P10398); assay: Inhibition of human recombinant ARAF at 15 nM in presence of ATP by radiometric assay relative to control
T3 sequence (whole entry): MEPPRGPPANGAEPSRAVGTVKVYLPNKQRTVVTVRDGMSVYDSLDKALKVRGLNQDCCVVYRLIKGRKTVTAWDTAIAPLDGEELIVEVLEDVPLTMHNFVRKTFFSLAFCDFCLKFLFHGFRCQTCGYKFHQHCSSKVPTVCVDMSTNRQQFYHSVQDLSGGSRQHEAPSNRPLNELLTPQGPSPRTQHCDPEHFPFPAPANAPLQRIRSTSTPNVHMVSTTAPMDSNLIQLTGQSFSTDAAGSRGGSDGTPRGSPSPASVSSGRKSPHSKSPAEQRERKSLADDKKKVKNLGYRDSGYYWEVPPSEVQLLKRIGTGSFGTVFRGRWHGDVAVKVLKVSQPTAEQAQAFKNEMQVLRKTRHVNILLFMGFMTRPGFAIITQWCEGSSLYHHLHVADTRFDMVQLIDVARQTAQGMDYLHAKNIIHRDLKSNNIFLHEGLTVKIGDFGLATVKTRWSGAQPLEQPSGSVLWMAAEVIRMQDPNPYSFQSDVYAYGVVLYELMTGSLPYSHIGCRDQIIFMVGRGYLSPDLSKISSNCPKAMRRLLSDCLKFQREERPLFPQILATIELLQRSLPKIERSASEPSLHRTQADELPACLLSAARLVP
In short: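 Panel of 327 recombinant human kinases, each assayed in vitro by radiometric activity assay in duplicate at a single inhibitor concentration per compound, chosen with reference to its ULK1 inhibition. Activity remaining was expressed as percent of vehicle control, and percent inhibition was calculated as 100 minus percent activity remaining.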

[8] = target: Serine/threonine-protein kinase tousled-like 2 (Homo sapiens) (UniProt Q86UE8); assay: Inhibition of human recombinant TLK2 at 40 nM related to control ULK1
Chain of Serine/threonine-protein kinase tousled-like 2 (Homo sapiens) (Q86UE8 whole entry, looked up): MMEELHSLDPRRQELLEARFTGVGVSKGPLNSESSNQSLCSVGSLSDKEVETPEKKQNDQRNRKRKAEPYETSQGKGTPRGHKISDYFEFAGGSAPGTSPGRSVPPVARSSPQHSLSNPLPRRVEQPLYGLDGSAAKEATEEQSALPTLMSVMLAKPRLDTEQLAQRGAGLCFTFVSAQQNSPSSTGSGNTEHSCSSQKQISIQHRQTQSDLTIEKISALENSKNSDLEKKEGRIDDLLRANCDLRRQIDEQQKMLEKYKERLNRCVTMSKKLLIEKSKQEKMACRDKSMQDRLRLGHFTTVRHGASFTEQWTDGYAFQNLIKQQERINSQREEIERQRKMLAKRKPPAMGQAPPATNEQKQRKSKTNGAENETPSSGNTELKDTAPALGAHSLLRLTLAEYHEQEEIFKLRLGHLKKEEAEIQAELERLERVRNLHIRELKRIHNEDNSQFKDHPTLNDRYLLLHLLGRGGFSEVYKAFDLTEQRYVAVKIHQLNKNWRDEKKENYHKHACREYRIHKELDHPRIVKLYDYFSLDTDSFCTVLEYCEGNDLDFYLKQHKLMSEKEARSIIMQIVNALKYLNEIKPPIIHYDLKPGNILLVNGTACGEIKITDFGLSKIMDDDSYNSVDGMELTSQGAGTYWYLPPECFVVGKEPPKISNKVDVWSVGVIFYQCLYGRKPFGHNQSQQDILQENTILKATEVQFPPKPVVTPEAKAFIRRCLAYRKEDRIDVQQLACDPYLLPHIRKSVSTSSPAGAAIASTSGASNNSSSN

[9] = target: Serine/threonine-protein kinase N1 (Homo sapiens) (UniProt Q16512); assay: Inhibition of human recombinant PKN1 at 40 nM in presence of ATP by radiometric assay relative to control
Chain of Serine/threonine-protein kinase N1 (Homo sapiens) (Q16512 2-942 limits assumed): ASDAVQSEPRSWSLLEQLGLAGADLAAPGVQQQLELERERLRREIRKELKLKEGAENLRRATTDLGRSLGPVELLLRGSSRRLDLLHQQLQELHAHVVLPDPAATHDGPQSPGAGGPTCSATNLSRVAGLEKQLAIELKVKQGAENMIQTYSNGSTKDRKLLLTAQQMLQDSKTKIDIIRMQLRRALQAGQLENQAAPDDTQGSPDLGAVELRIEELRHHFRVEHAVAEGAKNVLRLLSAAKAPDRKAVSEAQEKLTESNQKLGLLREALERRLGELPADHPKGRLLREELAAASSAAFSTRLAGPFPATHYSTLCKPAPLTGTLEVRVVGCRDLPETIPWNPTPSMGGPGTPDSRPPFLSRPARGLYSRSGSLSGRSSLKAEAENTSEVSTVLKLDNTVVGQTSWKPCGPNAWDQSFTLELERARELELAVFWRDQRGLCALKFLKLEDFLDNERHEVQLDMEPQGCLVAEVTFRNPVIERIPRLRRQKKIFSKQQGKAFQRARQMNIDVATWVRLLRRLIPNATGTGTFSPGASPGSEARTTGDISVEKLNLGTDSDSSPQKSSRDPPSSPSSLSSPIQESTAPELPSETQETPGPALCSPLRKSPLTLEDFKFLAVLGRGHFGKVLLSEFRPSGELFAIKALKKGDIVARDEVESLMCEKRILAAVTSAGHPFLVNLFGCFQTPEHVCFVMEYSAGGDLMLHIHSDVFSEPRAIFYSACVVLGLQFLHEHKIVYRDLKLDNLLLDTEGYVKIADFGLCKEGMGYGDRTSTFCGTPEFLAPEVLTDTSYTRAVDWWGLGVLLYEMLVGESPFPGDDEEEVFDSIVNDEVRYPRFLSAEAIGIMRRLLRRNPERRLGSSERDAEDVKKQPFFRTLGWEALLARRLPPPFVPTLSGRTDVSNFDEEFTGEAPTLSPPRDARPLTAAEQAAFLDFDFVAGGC

- fold change (FC) [1]: 0
- fold change (FC) [2]: 0.03
Structure (SMILES): CNC(=O)c1ccccc1Oc1nc(Nc2cc(OC)c(OC)c(OC)c2)ncc1Br

- inhibition [3]: 65%
- inhibition [4]: 0%
- inhibition [5]: 43%
- inhibition [6]: 0%
- inhibition [7]: 6%
Structure (SMILES): CC(C)[C@H](NC(=O)c1cc(-c2cnn3cc(-c4ccc(OCCN5CCCCC5)cc4)cnc23)cs1)C(F)(F)F

- fold change (FC) [8]: 0
- inhibition [9]: 0%
Structure (SMILES): O=C(N[C@@H](C1CC1)C(F)(F)F)c1cc(-c2cnn3cc(-c4ccc(F)cc4)cnc23)cs1
